Source: ChEMBL document CHEMBL4184341, “Structure-Based Design of Inhibitors with Improved Selectivity for Steroidogenic Cytochrome P450 17A1 over Cytochrome P450 21A2” (J Med Chem, 2018)

Tests used:
[1] = target: T1, Steroid 17-alpha-hydroxylase/17,20 lyase (Homo sapiens, UniProt P05093); experiment: Inhibition of C-terminal His-tagged recombinant human CYP17A1delta19H mutant expressed in Escherichia coli DH5alpha assessed as decrease in progesterone hydroxylation preincubated for 3 mins followed by NADPH addition measured after 10 mins in presence of cytochrome p450 reductase by LC-MS/MS method
T1 sequence (P05093 whole entry, looked up): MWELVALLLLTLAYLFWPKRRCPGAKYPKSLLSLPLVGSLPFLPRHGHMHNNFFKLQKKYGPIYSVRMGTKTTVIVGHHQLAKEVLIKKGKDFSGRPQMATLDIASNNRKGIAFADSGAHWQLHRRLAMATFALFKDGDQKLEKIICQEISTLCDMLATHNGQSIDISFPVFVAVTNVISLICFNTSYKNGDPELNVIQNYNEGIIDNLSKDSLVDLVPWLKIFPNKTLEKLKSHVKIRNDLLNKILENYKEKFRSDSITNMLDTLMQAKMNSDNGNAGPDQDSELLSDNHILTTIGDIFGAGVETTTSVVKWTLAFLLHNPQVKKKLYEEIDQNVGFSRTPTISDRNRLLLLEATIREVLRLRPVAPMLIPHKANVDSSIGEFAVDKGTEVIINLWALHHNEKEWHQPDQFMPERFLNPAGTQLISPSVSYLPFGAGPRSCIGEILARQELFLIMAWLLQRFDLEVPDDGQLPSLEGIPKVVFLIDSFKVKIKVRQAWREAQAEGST
Method in brief: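 Purified human CYP17A1 (20 pmol) was preincubated with full-length human CPR (80 pmol) for 20 min at rt. […] After 3 min at 37 °C, 1 mM NADPH was added and the reaction ran 10 min before a TCA stop. The 17α-hydroxy product was read by LC-MS/MS.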

Homo sapiens = species: Homo sapiens; experiment: Selectivity ratio of IC50 for C-terminal His-tagged recombinant human CYP21A2deltaH mutant to IC50 for C-terminal His-tagged recombinant human CYP17A1delta19H mutant
Steroid 21-hydroxylase = Steroid 21-hydroxylase (Homo sapiens, UniProt P08686); experiment: Inhibition of C-terminal His-tagged recombinant human CYP21A2deltaH mutant expressed in Escherichia coli DH5alpha assessed as decrease in progesterone hydroxylation preincubated for 3 mins followed by NADPH addition measured after 8 mins in presence of cytochrome p450 reductase by LC-MS/MS method
Chain of Steroid 21-hydroxylase (P08686 whole entry, looked up, stated change not applied): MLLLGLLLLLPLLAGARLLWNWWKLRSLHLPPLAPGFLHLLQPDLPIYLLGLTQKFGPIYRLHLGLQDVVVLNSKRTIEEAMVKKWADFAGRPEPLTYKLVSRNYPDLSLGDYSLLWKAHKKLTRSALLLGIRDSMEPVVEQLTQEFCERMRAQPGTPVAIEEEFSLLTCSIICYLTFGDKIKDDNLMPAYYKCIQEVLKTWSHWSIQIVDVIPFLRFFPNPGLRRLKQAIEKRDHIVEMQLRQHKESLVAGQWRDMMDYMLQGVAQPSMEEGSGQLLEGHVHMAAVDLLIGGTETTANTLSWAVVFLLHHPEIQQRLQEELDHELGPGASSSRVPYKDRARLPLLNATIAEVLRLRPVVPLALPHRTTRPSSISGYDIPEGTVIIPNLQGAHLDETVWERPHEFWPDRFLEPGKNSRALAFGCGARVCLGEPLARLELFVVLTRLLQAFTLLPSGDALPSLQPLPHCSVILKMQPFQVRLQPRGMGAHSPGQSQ

[2] = target: T1, Steroid 17-alpha-hydroxylase/17,20 lyase; experiment: Inhibition of C-terminal His-tagged recombinant human CYP17A1delta19H mutant expressed in Escherichia coli JM109 cells assessed as decrease in progesterone hydroxylation in presence of cytochrome P450 reductase […]

IC50 [2]	SMILES	IC50 [1]	Ratio IC50 (Homo sapiens)	IC50 (Steroid 21-hydroxylase)
–	C[C@]12CC[C@H](O)CC1=CC[C@@H]1[C@@H]2CC[C@]2(C)C(n3cnc4ccccc43)=CC[C@@H]12 [GALETERONE]	0.0281 µM	–	–
–	C[C@]12CC[C@H](O)C[C@@H]1[C@@H](O)C[C@@H]1[C@@H]2CC[C@]2(C)C(c3cccnc3)=CC[C@@H]12	0.0072 µM	33	0.234 µM
–	C[C@]12CC[C@H](O)CC1=C(C(N)=O)C[C@@H]1[C@@H]2CC[C@]2(C)C(c3cccnc3)=CC[C@@H]12	0.0228 µM	29	0.673 µM
–	C[C@]12CC[C@H](O)CC1=C(C#N)C[C@@H]1[C@@H]2CC[C@]2(C)C(c3cccnc3)=CC[C@@H]12	0.0155 µM	–	–
–	C[C@]12CC[C@H](O)C[C@@H]1C(=O)C[C@@H]1[C@@H]2CC[C@]2(C)C(c3cccnc3)=CC[C@@H]12	0.0124 µM	35	0.44 µM
–	C[C@]12CCC(=O)C=C1CC[C@@H]1[C@@H]2CC[C@]2(C)C(c3cccnc3)=CC[C@@H]12	0.00613 µM	–	0.0007 µM
–	C[C@]12CC[C@H](O)CC1=CC[C@@H]1[C@@H]2CC[C@]2(C)C(c3ccccc3)=CC[C@@H]12	> 20 µM	–	≥ 0.7 µM
0.0094 to 0.092 µM	C[C@]12CC[C@H](O)CC1=CC[C@@H]1[C@@H]2CC[C@]2(C)C(c3cccnc3)=CC[C@@H]12 [ABIRATERONE]	0.00494 µM	–	–
–	C[C@]12CC[C@H](O)C[C@@H]1NC(=O)C[C@@H]1[C@@H]2CC[C@]2(C)C(c3cccnc3)=CC[C@@H]12	0.23 µM	16	3.6 µM
